ChEMBL document CHEMBL4808210, “Mapping Chromone-3-Phenylcarboxamide Pharmacophore: Quid Est Veritas?” (J Med Chem, 2021)
Each block holds one molecule with its values, some of them ahead of it. Activity calls are given as the source filed them. The calls are words filed in the database; no cut-off is given here.

Experiments:
[1] = target: T1, Amine oxidase [flavin-containing] A (Homo sapiens, UniProt P21397); experiment: (§1) Inhibition of recombinant human MAO-A expressed in baculovirus infected BTI-TN- 5B1-4 insect cells using kynuramine as substrate preincubated for 10 mins in presence of substrate followed by enzyme addition and measured every minute for 30 mins by spectrophotometry analysis
T1 sequence (P21397 whole entry): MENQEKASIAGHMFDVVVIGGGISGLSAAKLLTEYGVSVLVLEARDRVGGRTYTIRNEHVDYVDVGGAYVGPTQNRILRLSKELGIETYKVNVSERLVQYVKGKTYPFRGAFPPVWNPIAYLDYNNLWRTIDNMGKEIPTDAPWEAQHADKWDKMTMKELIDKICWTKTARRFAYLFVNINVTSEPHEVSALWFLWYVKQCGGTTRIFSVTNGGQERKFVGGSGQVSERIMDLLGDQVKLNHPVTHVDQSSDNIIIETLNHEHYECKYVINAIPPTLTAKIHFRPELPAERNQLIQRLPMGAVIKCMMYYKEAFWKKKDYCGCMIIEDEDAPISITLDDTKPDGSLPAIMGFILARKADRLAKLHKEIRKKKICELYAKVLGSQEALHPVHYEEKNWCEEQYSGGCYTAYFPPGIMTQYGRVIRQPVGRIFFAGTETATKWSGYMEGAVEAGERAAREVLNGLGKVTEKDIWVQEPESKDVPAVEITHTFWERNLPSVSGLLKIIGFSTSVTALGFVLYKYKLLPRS
Summary of the method: (§2)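 Recombinant hMAO-A and hMAO-B were assayed with kynuramine as substrate. Percent inhibition was taken at 10 μM, the highest concentration tested. Where the hMAO-A IC₅₀ was not reached, it was taken as 10 μM.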

[2] = target: T2, Amine oxidase [flavin-containing] B (Homo sapiens, UniProt P27338); experiment: (§3) Inhibition of recombinant human MAO-B expressed in baculovirus infected BTI-TN- 5B1-4 insect cells using kynuramine as substrate preincubated for 10 mins in presence of substrate followed by enzyme addition and measured every minute for 30 mins by spectrophotometry analysis; assay type: cell-based
T2 sequence (P27338 whole entry): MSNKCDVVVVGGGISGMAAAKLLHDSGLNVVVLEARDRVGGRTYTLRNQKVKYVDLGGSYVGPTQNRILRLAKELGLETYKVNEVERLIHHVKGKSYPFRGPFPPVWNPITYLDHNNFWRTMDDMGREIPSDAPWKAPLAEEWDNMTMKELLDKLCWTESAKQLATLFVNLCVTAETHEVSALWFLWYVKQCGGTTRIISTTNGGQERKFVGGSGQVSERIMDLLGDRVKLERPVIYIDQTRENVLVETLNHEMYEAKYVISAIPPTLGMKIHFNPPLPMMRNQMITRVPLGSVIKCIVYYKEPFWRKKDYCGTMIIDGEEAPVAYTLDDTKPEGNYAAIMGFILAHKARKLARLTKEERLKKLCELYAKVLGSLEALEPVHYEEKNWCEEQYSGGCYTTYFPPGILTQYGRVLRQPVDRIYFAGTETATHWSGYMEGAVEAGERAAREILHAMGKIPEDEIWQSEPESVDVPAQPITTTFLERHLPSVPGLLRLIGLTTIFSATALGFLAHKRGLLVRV

Homo sapiens = organism: Homo sapiens; experiment: Selectivity index, ratio of IC50 for recombinant human MAO-A expressed in baculovirus infected BTI-TN- 5B1-4 insect cells to IC50 for recombinant human MAO-B expressed in baculovirus infected BTI-TN- 5B1-4 insect cells using kynuramine as substrate preincubated for 10 mins in presence of substrate followed by enzyme addition and measured every minute for 30 mins by spectrophotometry analysis; summary of the method: as §2
SH-SY5Y [3] = experiment: Cytotoxicity against human SH-SY5Y cells assessed as effect on NR uptake at 1 to 10 uM measured after 24 hrs by neutral red uptake assay; assay type: cell-based; details: dose 1-10 µM
Summary of the method: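 Differentiated SH-SY5Y cells were exposed to compounds at 1 and 10 μM for 24 h. Lysosomal activity was read as neutral red dye uptake and compared with untreated cells. Mean ± SEM of at least three independent experiments run in triplicate.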

Caco-2 [4] = experiment: Cytotoxicity against human Caco-2 cells assessed as effect on cell viability at 1 to 10 uM measured after 24 hrs by MTT assay; assay type: cell-based; details: caco-2, 24 h, dose 1-10 µM
Summary of the method: (§4)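 Caco-2 cells, and SH-SY5Y cells first differentiated toward a dopaminergic-like phenotype, were treated for 24 h with compounds at 1 and 10 μM. Metabolic activity was read as MTT reduction to formazan, relative to untreated cells. Mean ± SEM of at least three independent experiments, each in triplicate.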

MAO-A = target: T3, MAO-A (Homo sapiens, UniProt P21397); experiment: as §1, with “cells at 10 uM” for “cells”, “analysis relative to control” for “analysis”; details: probe kynuramine, time 40 min; summary of the method: as §2
T3 sequence (P21397 whole entry): T1 sequence (P21397 whole entry)

SH-SY5Y [5] = experiment: Cytotoxicity against human SH-SY5Y cells assessed as reduction in cell viability at 10 uM measured after 24 hrs by MTT assay relative to control; assay type: cell-based; summary of the method: as §4
[6] = Solubility of the compound in phosphate buffer at > 10 uM; assay type: physicochemical
SH-SY5Y [7] = experiment: Cytotoxicity against human SH-SY5Y cells assessed as reduction in cell viability at 1 uM measured after 24 hrs by MTT assay relative to control; assay type: cell-based; summary of the method: as §4
Caco-2 [8] = experiment: Cytotoxicity against human Caco-2 cells assessed as reduction in cell viability at 10 uM measured after 24 hrs by MTT assay relative to control; assay type: cell-based; details: caco-2, 24 h; summary of the method: as §4
[9] = target: T2, Amine oxidase [flavin-containing] B; experiment: as §3, with “cells at 10 uM” for “cells”, “analysis relative to control” for “analysis”; details: BTI-TN-5B1-4, human, 0.5 h, time 40 min; summary of the method: as §2
HUVEC [10] = experiment: Cytotoxicity against HUVEC cells at 10 uM incubated for 24 to 48 hrs by Celltiter-Glo assay relative to control; assay type: cell-based; details: human, time 24-48 hrs
Summary of the method: (§5)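 Cells (HEK-293, HUVEC, MCF-7) exposed to test compounds at 10 μM for 24 h; cytotoxicity read in triplicate with a luminescence kit measuring intracellular ATP levels.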

HEK293 [11] = experiment: Cytotoxicity against HEK293 cells at 10 uM incubated for 24 to 48 hrs by Celltiter-Glo assay relative to control; assay type: cell-based; details: human, hek293, 10 µM, time 24-48 hrs; summary of the method: as §5
MCF7 [12] = experiment: Cytotoxicity against human MCF7 cells at 10 uM incubated for 24 to 48 hrs by Celltiter-Glo assay relative to control; assay type: cell-based; details: mcf7, 10 µM, time 24-48 hrs; summary of the method: as §5
HUVEC [13] = experiment: Cytotoxicity against HUVEC cells incubated for 24 to 48 hrs by Celltiter-Glo assay; assay type: cell-based, Homo sapiens; details: huvec
HEK293 [14] = experiment: Cytotoxicity against HEK293 cells incubated for 24 to 48 hrs by Celltiter-Glo assay; assay type: cell-based, Homo sapiens
MCF7 [15] = experiment: Cytotoxicity against human MCF7 cells incubated for 24 to 48 hrs by Celltiter-Glo assay; assay type: cell-based
hERG = hERG (Homo sapiens, UniProt Q12809); experiment: Inhibition of human ERG at 10 uM incubated for 2 hrs by fluorescence polarization assay relative to control
Summary of the method: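 hERG binding was measured by fluorescence polarization, using a homogenized membrane preparation containing hERG plus a fluorescent tracer. A drop in FP signal from tracer displacement was read as inhibition. Compounds were tested at 10 μM.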

[16] = target: ATP-dependent translocase ABCB1 (Homo sapiens, UniProt P08183); experiment: Modulation of P-gp-mediated Rhodamine-123 efflux in human Caco-2 cells assessed as Rhodamine-123 accumulation at 10 uM pretreated for 30 mins in presence or absence of Zos followed by Rho-123 addition and measured after 90 mins by fluorescence spectroscopy; assay type: cell-based; details: caco-2, 2 h, time 120 min
Summary of the method: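 Caco-2 cells were exposed to compounds at 10 μM during incubation with the P-gp substrate rhodamine 123 (5 μM). Zosuquidar served as the specific P-gp inhibitor. Cellular rhodamine 123 was read by fluorescence spectroscopy. Mean ± SEM of at least three independent experiments in triplicate.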

SH-SY5Y [17] = experiment: Protection against iron(III)-induced damage in human SH-SY5Y cells assessed as increase in lysosomal activity at 1 to 10 uM pretreated for 30 mins followed by iron(III) treatment at 1000 uM after 24 hrs by NR uptake assay; assay type: functional, cell-based; details: dose 1-10 µM, time 24.5 hrs
Summary of the method: (§6)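 Differentiated SH-SY5Y cells were pretreated with compounds at 1 or 10 μM for 30 min, then exposed to iron(III) at 1000 or 1500 μM for 24 h. Viability was read by neutral red uptake. Mean ± SD of three independent experiments, two-way ANOVA.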

SH-SY5Y [18] = experiment: Protection against iron(III)-induced damage in human SH-SY5Y cells assessed as increase in lysosomal activity at 1 to 10 uM pretreated for 30 mins followed by iron(III) treatment at 1500 uM after 24 hrs by NR uptake assay; assay type: functional, cell-based; details: dose 1-10 µM, time 24.5 hrs; summary of the method: as §6

Sequence of hERG (Q12809 whole entry): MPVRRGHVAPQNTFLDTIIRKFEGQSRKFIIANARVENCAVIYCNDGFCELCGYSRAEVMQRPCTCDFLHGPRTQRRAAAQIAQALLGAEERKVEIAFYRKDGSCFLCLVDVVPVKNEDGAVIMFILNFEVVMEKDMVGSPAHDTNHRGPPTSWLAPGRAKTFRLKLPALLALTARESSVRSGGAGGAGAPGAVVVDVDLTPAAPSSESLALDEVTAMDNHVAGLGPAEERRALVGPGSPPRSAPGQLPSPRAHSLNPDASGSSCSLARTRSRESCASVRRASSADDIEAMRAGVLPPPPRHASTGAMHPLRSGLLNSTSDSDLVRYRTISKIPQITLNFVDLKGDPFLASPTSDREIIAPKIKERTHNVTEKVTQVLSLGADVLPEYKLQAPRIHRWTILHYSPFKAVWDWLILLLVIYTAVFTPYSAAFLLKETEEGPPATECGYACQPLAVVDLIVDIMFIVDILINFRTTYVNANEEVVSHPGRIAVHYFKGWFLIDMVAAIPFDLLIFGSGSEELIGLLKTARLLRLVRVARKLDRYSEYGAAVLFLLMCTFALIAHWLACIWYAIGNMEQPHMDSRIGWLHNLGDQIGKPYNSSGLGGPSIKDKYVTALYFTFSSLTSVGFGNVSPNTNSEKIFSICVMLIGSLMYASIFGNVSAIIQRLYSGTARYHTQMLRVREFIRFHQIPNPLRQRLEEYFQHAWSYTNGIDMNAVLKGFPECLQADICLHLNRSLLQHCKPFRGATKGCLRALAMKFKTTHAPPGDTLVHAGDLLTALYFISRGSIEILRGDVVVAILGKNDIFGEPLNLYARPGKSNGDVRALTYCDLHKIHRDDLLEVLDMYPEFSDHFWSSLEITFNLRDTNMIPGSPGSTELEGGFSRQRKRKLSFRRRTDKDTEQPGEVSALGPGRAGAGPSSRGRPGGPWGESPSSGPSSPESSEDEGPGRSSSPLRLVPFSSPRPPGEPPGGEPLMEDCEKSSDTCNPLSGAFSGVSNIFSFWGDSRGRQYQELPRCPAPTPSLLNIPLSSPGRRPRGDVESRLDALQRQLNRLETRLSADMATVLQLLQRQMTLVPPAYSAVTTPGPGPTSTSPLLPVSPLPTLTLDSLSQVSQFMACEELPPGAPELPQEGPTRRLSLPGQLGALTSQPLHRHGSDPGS
Sequence of ATP-dependent translocase ABCB1 (P08183 whole entry): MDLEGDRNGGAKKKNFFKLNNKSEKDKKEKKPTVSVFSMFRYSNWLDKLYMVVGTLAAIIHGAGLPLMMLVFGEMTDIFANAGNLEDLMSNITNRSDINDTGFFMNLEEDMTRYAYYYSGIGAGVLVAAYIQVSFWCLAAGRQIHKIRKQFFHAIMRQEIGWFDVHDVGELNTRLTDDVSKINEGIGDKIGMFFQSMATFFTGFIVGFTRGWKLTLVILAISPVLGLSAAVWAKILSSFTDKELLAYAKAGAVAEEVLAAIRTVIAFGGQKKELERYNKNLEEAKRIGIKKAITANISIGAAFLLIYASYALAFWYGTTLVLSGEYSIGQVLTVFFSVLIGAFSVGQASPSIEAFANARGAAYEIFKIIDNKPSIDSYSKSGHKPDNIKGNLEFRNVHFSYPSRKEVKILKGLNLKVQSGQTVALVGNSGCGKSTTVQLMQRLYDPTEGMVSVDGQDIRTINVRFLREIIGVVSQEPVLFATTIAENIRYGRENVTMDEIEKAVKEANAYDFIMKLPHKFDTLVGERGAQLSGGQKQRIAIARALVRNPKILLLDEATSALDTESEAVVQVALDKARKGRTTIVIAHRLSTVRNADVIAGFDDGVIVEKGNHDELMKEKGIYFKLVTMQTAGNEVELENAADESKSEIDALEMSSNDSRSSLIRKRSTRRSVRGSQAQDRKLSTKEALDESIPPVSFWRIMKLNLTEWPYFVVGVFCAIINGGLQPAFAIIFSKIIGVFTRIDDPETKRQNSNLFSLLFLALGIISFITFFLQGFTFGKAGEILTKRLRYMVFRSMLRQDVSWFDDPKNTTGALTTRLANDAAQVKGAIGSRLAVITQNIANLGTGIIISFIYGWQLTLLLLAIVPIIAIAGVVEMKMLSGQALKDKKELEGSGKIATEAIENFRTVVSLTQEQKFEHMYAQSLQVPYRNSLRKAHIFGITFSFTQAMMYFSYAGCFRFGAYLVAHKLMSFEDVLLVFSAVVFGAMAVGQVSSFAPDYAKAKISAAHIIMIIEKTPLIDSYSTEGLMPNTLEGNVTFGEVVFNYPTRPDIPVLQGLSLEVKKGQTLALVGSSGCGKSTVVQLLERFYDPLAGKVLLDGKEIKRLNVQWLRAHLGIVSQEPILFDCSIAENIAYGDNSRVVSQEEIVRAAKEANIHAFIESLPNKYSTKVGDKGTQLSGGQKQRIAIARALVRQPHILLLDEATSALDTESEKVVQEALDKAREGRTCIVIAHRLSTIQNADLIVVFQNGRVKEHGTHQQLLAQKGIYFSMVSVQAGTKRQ

SMILES: Cc1ccc(NC(=O)C2=Cc3ccccc3OC2)cc1C
IC50 [1]: 13700 nM
IC50 [2]: 45.7 nM
Ratio IC50 (Homo sapiens): 300
Activity (SH-SY5Y [3]): Non-Toxic
Activity (Caco-2 [4]): Non-Toxic

SMILES: O=C(Nc1cccc(Cl)c1)c1cc2ccccc2oc1=O
IC50 [2]: 10.2 nM
inhibition at 0.5 h, 10 µM (MAO-A): 13.5%
Ratio IC50 (Homo sapiens): > 985
Activity (SH-SY5Y [5]): 71.8%
Activity (SH-SY5Y [7]): 79.5%
Activity (SH-SY5Y [3]): Non-Toxic
Activity (Caco-2 [8]): 93.5%

SMILES: COc1ccc(NC(=O)C2COc3ccccc3C2)cc1OC (stereo not drawn)
inhibition at 0.5 h, 10 µM (MAO-A): 11.8%
inhibition at 10 µM [9]: 14%

SMILES: O=C(Nc1cccc(Cl)c1)c1cc2ccccc2[nH]c1=O
inhibition at 0.5 h, 10 µM (MAO-A): 2.65%
inhibition at 10 µM [9]: 8.9%

SMILES: O=C(Nc1cccc(Cl)c1)c1coc2ccccc2c1=O
Activity (SH-SY5Y [5]): < 85%
Activity (SH-SY5Y [3]): Non-Toxic
Activity (Caco-2 [4]): Non-Toxic
Activity (HUVEC [10]): < 10%
Activity (HEK293 [11]): < 10%
Activity (MCF7 [12]): < 10%
IC50 (HUVEC [13]): Not Active
IC50 (HEK293 [14]): Not Active
IC50 (MCF7 [15]): Not Active
inhibition at 2 h, 10 µM (hERG): < 10%
Activity [16]: Not Active
Activity (SH-SY5Y [17]): inactive
Activity (SH-SY5Y [18]): inactive

SMILES: Cc1ccc(NC(=O)c2csc3ccccc3c2=O)cc1C
IC50 [2]: 3.35 nM
inhibition at 0.5 h, 10 µM (MAO-A): 0.2%
Ratio IC50 (Homo sapiens): > 2990
Activity (SH-SY5Y [3]): Non-Toxic
Activity (Caco-2 [4]): Non-Toxic

Now from value to molecule, other results behind:

inhibition at 0.5 h, 10 µM (MAO-A): 26.8%
SMILES: Cc1ccc(NC(=O)c2cc3ccccc3oc2=O)cc1C
Activity (SH-SY5Y [5]): < 85%
Activity (SH-SY5Y [3]): Non-Toxic
Activity (Caco-2 [4]): Non-Toxic

solubility [6]: Insoluble
SMILES: Cn1c(=O)c(C(=O)Nc2ccc(Cl)c(Cl)c2)cc2ccccc21

inhibition at 0.5 h, 10 µM (MAO-A): 1.32%
inhibition at 10 µM [9]: 8.1%
SMILES: Cc1ccc(NC(=O)c2cc3ccccc3[nH]c2=O)cc1C

solubility [6]: Insoluble
SMILES: O=C(Nc1ccc(Cl)c(Cl)c1)c1cc2ccccc2[nH]c1=O

solubility [6]: Insoluble
SMILES: Cn1c(=O)c(C(=O)Nc2cccc(Cl)c2)cc2ccccc21
